# Bioassay records from PubChem.
# bIAP activator = increases bovine intestinal alkaline phosphatase activity | purified bovine IAP, CDP-star luminescence, 30 min; hits give high values; fold of DMSO-control signal, blank-subtracted | activation factor at 20 µM | 0.17% of 200,000 active | AID 1016;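 active = activation factor of 2 or more at 20 µM, a signal rise over negative controls twice the positive control's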
# bIAP inh = blocks bovine intestinal alkaline phosphatase activity; 190,000 tested, under 10 active; purified bovine IAP, CDP-star luminescence, 30 min; inhibition, % at 20 µM;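 active = over 50% inhibition of intestinal alkaline phosphatase at 20 µM in the single-dose screen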
#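 Assay system: bovine IAP enzyme; medium: DEA buffer 100 mM, pH 9.8, with MgCl2 1.0 mM, ZnCl2 0.02 mM; doses: 20 µM single dose; incubation: enzyme reaction for 30 min at room temperature; detection: CDP-star luminescence signal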
# hIAP inh = blocks human intestinal alkaline phosphatase; 0.12% of 330,000 active; purified IAP, CDP-Star luminescence, 30 min; inhibition, % at 10 µM;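 active = inhibition reaching a set limit with compound at 10 µM in the primary screen, cut at about 35% in these data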;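 also: plate controls were DMSO wells with enzyme for no effect and no-enzyme buffer wells for full effect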
# Target sequence (P09923 whole entry, looked up): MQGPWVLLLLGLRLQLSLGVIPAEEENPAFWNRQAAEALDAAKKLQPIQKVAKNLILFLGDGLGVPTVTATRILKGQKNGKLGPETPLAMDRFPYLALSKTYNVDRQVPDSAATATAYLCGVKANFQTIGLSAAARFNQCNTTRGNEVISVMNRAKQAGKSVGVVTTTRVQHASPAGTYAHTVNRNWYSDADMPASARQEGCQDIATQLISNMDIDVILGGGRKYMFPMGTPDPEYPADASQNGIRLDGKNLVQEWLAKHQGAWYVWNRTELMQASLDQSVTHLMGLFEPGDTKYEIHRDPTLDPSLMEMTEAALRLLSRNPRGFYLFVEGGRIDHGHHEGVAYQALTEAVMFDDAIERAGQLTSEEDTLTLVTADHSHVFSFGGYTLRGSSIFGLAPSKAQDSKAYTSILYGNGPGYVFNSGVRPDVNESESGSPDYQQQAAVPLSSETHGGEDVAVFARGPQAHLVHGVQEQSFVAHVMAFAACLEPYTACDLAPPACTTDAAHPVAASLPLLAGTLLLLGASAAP
# hIAP act = increases human intestinal alkaline phosphatase activity; activation factor at 10 µM; P09923; purified human IAP, CDP-Star luminescence, 30 min; hits give high values; 1 = vehicle-only enzyme, 0 = enzyme-free background; AID 2524; 0.16% of 330,000 active;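 active = activation factor of the enzyme at least 2-fold when tested at 20 µM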
# mIAP act = mouse IAP activation; 0.24% of 330,000 active; AID 2805; muIAP, CDP-Star luminescence, 30 min; hits give high values; 1 = vehicle-only enzyme signal, 0 = enzyme-free wells; activation factor at 10 µM;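 active = activation factor of at least 2 at 20 µM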
#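 Assay system: mouse IAP enzyme; reagent: chemiluminescent substrate CDP-Star; dosing: test compounds delivered from DMSO solution; schedule: 30 min at room temperature; measured by: luminescence from enzymatic CDP-Star hydrolysis; controls: DMSO-only wells and no-enzyme negative control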
# mIAP inh = mouse IAP inhibition; purified mouse IAP, CDP-Star luminescence, 30 min; inhibition, % at 10 µM; 0.2% of 330,000 active; AID 2806;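 active = inhibition of at least 40% at 10 µM in the primary screen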;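 also: plate controls were DMSO with enzyme for no effect and no enzyme wells for full effect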
# mIAP inh conf = mouse IAP inhibition confirmation | shares compounds with mIAP inh | purified mouse IAP, CDP-Star luminescence, 30 min | inhibition, % at 10 µM | 4.7% of 11,000 active | AID 434971;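 active = inhibition of at least 40% at 10 µM in either of the two replicates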;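 also: plate controls were DMSO wells with enzyme for no effect and buffer wells lacking enzyme for full effect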
# * marks the source's active call; other numbers are inactive results; i = inactive; . = no result shown. Sampled rows, rich in hits. Any-hit rate of the full collection: about 0.72%.
SMILES,bIAP activator,bIAP inh,hIAP inh,hIAP act,mIAP act,mIAP inh,mIAP inh conf
COc1ccccc1C1/C(=C(\O)c2ccc3c(c2)OCCO3)C(=O)C(=O)N1CCCn1ccnc1 (stereo not drawn),.,.,-16.1,1.16,1.18,-17.7,.
O=C(O)C1CCN(C(=O)CSc2nnc3ccccn23)CC1,.,.,0.2,0.998,1.03,-3.3,.
O=C(NCCCO)c1ccc2nc(-c3ccco3)c(-c3ccco3)nc2c1,1.3,-25.2,.,.,.,.,.
CC(C(=O)O)N1C(=O)/C(=C/C=C/c2ccco2)SC1=S (stereo not drawn),0.6,41.1,-0.2,1,0.464,53.6*,57.9*
Cc1cc(O)c(C=O)c2c1C(=O)Oc1c(CO)c(O)c3c(c1O2)C(O)OC3=O (stereo not drawn),0.9,14.8,14.3,0.857,0.134,86.6*,62.5*
Cc1ccc(Cl)c2c1=NC(=O)C=2c1[nH]c(=S)[nH]c1O,0.1,.,24.3,0.757,0.54,46.0*,52.2*
COc1ccccc1OCC(=O)Nc1c2c(nn1-c1ccccc1)CS(=O)(=O)C2,.,.,7.4,0.926,1.04,-4.5,.
C#CCOCCOCCOCCNc1nc(N2CCN(C(=O)CCCCCCCCCCNC(=O)Cn3cc(CCCCCN)nn3)CC2)nc(N2CCN(C(=O)CCCCCCCCCCNC(=O)[C@@H]([C@H](C)O)n3cc(C)nn3)CC2)n1,.,.,1.5,0.985,1.35,-34.6,.
COc1cc2c(cc1OC)C(Cc1ccc(O)c(Oc3ccc(C[C@H]4c5cc(OC)c(OC)cc5CCN4C)cc3)c1)N(C)CC2 (stereo partly drawn),.,.,-1.1,1.01,1.01,-1.0,.
Cc1cc(/C=C2\SC(=S)NC2=O)c(C)n1C,0.8,20.3,6.6,0.934,0.406,59.4*,62.2*
NS(=O)(=O)c1ccc(CNC(=O)/C=C/c2ccco2)cc1,.,.,1.7,0.983,0.541,45.9*,49.6*
S=c1[nH]nc(-c2cc(-c3ccco3)[nH]n2)n1-c1ccccc1Cl,1.3,-28.7,-26.8,1.27,0.428,57.2*,74.2*
COc1ccc(C(=O)C2CCCN(C(=O)c3cccc(N(C)C)c3)C2)cc1OC (stereo not drawn),.,.,-17.3,1.17,1.02,-2.3,.
CCCNC(=O)c1ccc2c(=O)n(Cc3ccco3)c(=S)[nH]c2c1,1,-0.4,2.8,0.972,0.363,63.7*,66.4*
COc1ccccc1[C@H]1C(c2ccccc2)=NN(c2ccccc2)[C@@H]1CO,.,.,.,.,2.16*,-116.2,-99.2
CCOC(=O)CC[C@H](NC(=O)Cn1cnc2c(NCc3ccccc3)ncnc21)C(=O)OCC,.,.,.,.,1.21,-11.9,.
COc1cc(OC)cc(C(=O)Nc2ccc(S(=O)(=O)Nc3nc(C)cc(C)n3)cc2)c1,1.3,-29.6,5.1,0.949,0.909,9.1,.
O=C(Nc1ccc(N2CCOCC2)cc1)c1ccc2nc(-c3ccco3)c(-c3ccco3)nc2c1,0.9,14.2,-18.3,1.18,0.921,7.9,.
Cc1cc(C)cc(NC(=O)C2CCN(S(=O)(=O)c3ccc4c(c3)NC(=O)C(C)S4)CC2)c1 (stereo not drawn),.,.,-43.5,1.44,2.45*,-145.1,-96.0
CC(=O)Nc1ccc(Nc2ncnc3c2cnn3-c2ccccc2)cc1,1,-4.0,5.8,0.942,0.917,8.3,.
Brc1ccc(C2Nc3cccc4cccc(c34)N2)o1,0.8,19.8,12.9,0.871,0.564,43.6*,52.8*
C[C@H]1CCC(=O)N([C@H](CSc2ccc(Br)cc2)Cc2ccccc2)CC1,.,.,11.1,0.889,1.1,-9.9,.
O=C(O)c1ccccc1NS(=O)(=O)c1ccc2c3c(cccc13)C(=O)N2,0.9,5.1,14.8,0.852,0.919,8.1,.
N#Cc1c(SCC(=O)Nc2nncs2)sc2c(O)cc(=O)[nH]c12,.,.,-3.8,1.04,0.432,56.8*,70.1*
Cc1ccc(Nc2nc(-c3ccc(O)c(O)c3)cs2)nc1,0.8,20.0,-8.3,1.08,0.54,46.0*,52.4*
Cc1ccc(C)c(NC(=S)NCCSc2ccc(Cl)cc2)c1,0.6,36.3,-5.0,1.05,1.87,-86.6,.
